{"source": "paper PMC11474258", "about": "(RSC Advances, 2024)", "key": {"[1]": {"details": "concentrations up to 5 mM; cited from earlier work"}, "A549 cells": {"test_system": "A549 cells", "assay": "MTT cell viability assay", "type": "cell-based", "details": "18 h, triplicates, CX4 alone up to 200 μM", "outline": "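A549 cells were grown in DMEM/F12 with 10% heat-inactivated FBS and 1% penicillin/streptomycin at 37 °C, 5% CO2. They were seeded at 1×10^4 cells/well and exposed in triplicate for 18 h to a range of test compound concentrations, alone or complexed with peptide. CX4 was at most 4 mM in complexes. MTT absorbance was read at 570 nm and reported as mean ± standard error, with Tukey test (P < 0.05).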"}, "Solubility of curcumin": {"assay": "Solubility of curcumin", "type": "physicochemical", "details": "in the presence of FAM-Y4R4; absorption peak at 425 nm, curcumin standard curve"}, "[2]": {"details": "cited from earlier work"}, "[3]": {"assay": "UV-vis titration of curcumin with phenol", "type": "binding", "details": "isotherm at 430 nm, 1:1 model, non-linear regression", "outline": "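Curcumin was spectroscopically titrated with phenol, which stands in for the tyrosine side chain. The binding isotherm was plotted from absorbance at 430 nm. Ka was fitted by nonlinear regression to a one-host-to-one-guest binding model.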"}, "[4]": {"assay": "Overall binding constant of curcumin", "details": "average of fluorescence (tyrosine) and UV-vis (phenol) titration"}, "[5]": {"assay": "Spectral titration of phenol with guanidine HCl", "details": "calculated from the binding isotherm of phenol with guanidine HCl"}}}
{"smiles": "O=S(=O)(O)c1cc2c(O)c(c1)Cc1cc(S(=O)(=O)O)cc(c1O)Cc1cc(S(=O)(=O)O)cc(c1O)Cc1cc(S(=O)(=O)O)cc(c1O)C2", "note": "[CX4, p-sulfonatocalix[4]arene]", "values": [{"measurement": "hemolytic toxicity", "setting": "[1]", "value": "no hemolytic toxicity"}, {"measurement": "maximum decrease in cell viability", "setting": "A549 cells", "value": "≤ 22", "unit": "%"}]}
{"smiles": "COc1cc(/C=C/C(=O)CC(=O)/C=C/c2ccc(O)c(OC)c2)ccc1O", "note": "[curcumin]", "values": [{"measurement": "solubility of curcumin when bound to the tyrosines of FAM-Y4R4", "setting": "Solubility of curcumin", "value": 0.4, "unit": "µM"}, {"measurement": "solubility in water", "setting": "[2]", "value": 0.03, "unit": "µM"}, {"measurement": "Ka of curcumin to phenol", "setting": "[3]", "value": "4.6e+06", "unit": "M⁻¹"}, {"measurement": "overall binding constant Ka (average of the two values)", "setting": "[4]", "value": "2.38e+06", "unit": "M⁻¹"}]}
{"smiles": "Cl.N=C(N)N", "note": "[guanidine HCl]", "values": [{"measurement": "binding energy", "setting": "[5]", "value": 8.13, "unit": "kcal/mol"}]}
